# Assay results pooled from the literature.
# Protocols differ between the studies behind these lines.
# Target: Protein kinase C delta type (PRKCD, Homo sapiens, UniProt Q05655)
Structure (SMILES),read-out,technique,concentration,remaining binding
COc1ncc2cc3ccccc3nc2c1C#N,cell-free assay,competition with immobilised ligand,5 µM,75%
O=C(NCC1CCOCC1)c1n[nH]cc1NC(=O)c1c(F)cccc1F,binding,competition with immobilised ligand,1 µM,100%
COc1cnc(Nc2cccc(S(N)(=O)=O)c2)nc1N1CCN(c2ccccc2)C(=O)C1,binding,competition with immobilised ligand,1 µM,100%
Cc1cnn2ncc(-c3ccnc(N(C)C)n3)c2c1,binding,,1 µM,100%
C[C@@H](c1ccc(-n2cnc3c(N)ncnc32)cc1)N1CCc2nn(C)c(Cc3ccccc3)c2C1=O,binding,competition with immobilised ligand,0.1 µM,100%
N[C@@H]1CCN(c2nccc(-c3cnn4ncccc34)n2)C1,binding,,1 µM,96%
C=CC(=O)N1CCC(C(=O)NCC(=O)N2CCN(c3nc(-c4cnc(N)nc4C(F)F)nc(N4CCOCC4)n3)CC2)CC1,binding,competition with immobilised ligand,1 µM,100%
CS(=O)(=O)N1CCCC(NC(=O)[C@H](CCC2CCCCC2)NC(=O)c2ccc(CNc3ncnc4c3nnn4-c3ccccc3)cc2)C1 (stereo partly drawn),cell-free assay,competition with immobilised ligand,0.1 µM,80%
CC1CCCN1c1nccc(-c2cnn3ncccc23)n1 (stereo not drawn),binding,,1 µM,100%
O=C(c1ccc(Nc2ncc(Cl)c(-c3cc4ccccc4s3)n2)cc1)N1CCC(N2CCCC2)CC1,binding,competition with immobilised ligand,1 µM,32%
Cc1cc(NC(=O)c2cccc(S(F)(F)(F)(F)F)c2)cc(-n2ccn3nc(-c4cccnc4)cc23)c1,cell-free assay,competition with immobilised ligand,1 µM,95.8%
CN(C)c1ncc(F)c(-c2cnn3ncccc23)n1,binding,,1 µM,100%
O=C(NCCCN1CCOCC1)c1ccc(Nc2ncc(Cl)c(-c3ccc(Cl)s3)n2)cc1,binding,competition with immobilised ligand,1 µM,81%
O=C(NCc1ncc(C(F)(F)F)cc1Cl)c1ccc2c(c1)C1(CCS(=O)(=O)CC1)[C@@H](C1CC1)N2S(=O)(=O)c1ccc(F)cc1,cell-free assay,competition with immobilised ligand,1 µM,100%
C[C@@H]1CCN(c2nccc(-c3cnn4ncccc34)n2)C1,binding,,1 µM,100%
O=C(Nc1cnc(Oc2ccc(F)cc2)nc1)N1CCc2ncccc2[C@@H]1c1ccc(F)cc1,cell-free assay,competition with immobilised ligand,1 µM,87%
Cc1cnc(Nc2ccc(C(=O)N3CCC(N4CCCC4)CC3)cc2)nc1-c1cc2ccccc2s1,binding,competition with immobilised ligand,1 µM,23%
Cc1nc(N2CC[C@@H](O)C2)ncc1-c1cc(C(F)(F)F)cc2[nH]ncc12,cell-free assay,competition with immobilised ligand,1 µM,94%
COc1cnc(Nc2cccc(S(N)(=O)=O)c2)nc1N1CCN(c2ccccc2)CC1,binding,competition with immobilised ligand,1 µM,100%
F[C@@H]1CCN(c2nccc(-c3cnn4ncccc34)n2)C1,binding,,1 µM,100%
O=C(N[C@H]1CCCCC/C=C\C2C[C@@]2(C(=O)O)NC(=O)[C@@H]2C[C@@H](Oc3ccncc3)CN2C1=O)OC1CCCC1 (stereo partly drawn),cell-free assay,competition with immobilised ligand,1 µM,100%
